What is called MIC is the lowest concentration that inhibits growth of the organism.

What all share (type): cell-based
Data set [1] can be described thus: Cytotoxicity assay. Particulars: human, FaDu cells. The method in brief:
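FaDu cells, maintained per ATCC protocols, were seeded in EMEM with 10% FBS at 3 x 10^5 cells/ml and grown 24 h at 37°C, 5% CO2. Medium was replaced with two-fold serial dilutions of test compound in fresh medium for 72 h, then with FBS-free EMEM plus resazurin (final 0.15 mM) for 3-5 h. Fluorescence read at ex 540/em 590 nm. IC50 fitted from percent inhibition versus growth controls, converted to pIC50, and reported as mean ± S.E.M.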

The subject of data set [2] is H. pylori SS1. Briefly: H. pylori IC50 dose response. Particulars: for IC50: Helicobacter pylori; for fold greater potency than compound 1: H. pylori SS1.
In data set [3] the test system is H. pylori ATCC 43504. Put plainly: H. pylori IC50 dose response. Particulars: for IC50: Helicobacter pylori.
Data set [4] relates to panel of representative Gram-negative and Gram-positive species, including commensals. Briefly: MIC against panel of representative Gram-negative and Gram-positive species.
Data set [5] has as its system H. pylori HM-274 resistant isolates. Briefly: MIC of spontaneous resistant mutants of H. pylori HM-274. Particulars: two spontaneous mutants selected at twice the MIC of 28.
[6] abbreviates: SS1, read-out: H. pylori SS1 pIC50 (converted).
Where [7] appears, read: ATCC43504, read-out: H. pylori ATCC 43504 pIC50 (converted).

Molecules are shown by their SMILES. Read-outs that look alike come from different tables or passages of the source.

For the compound `COc1ccc([C@H](CO)Nc2ncnc3sc(-c4ccccc4)cc23)c(F)c1` [Compound 29, (R)-2-(2-fluoro-4-methoxyphenyl)-2-((6-phenylthieno[2,3-d]pyrimidin-4-yl)amino)ethan-1-ol], the IC50 at 72 h in data set [1] was 31600 nM. The IC50 in data set [2] (setting [6]) was 12.6 nM; in data set [3] (setting [7]), 20 nM. The MIC in data set [4] was ≥ 16 µg/mL.

With `CC(CO)Nc1ncnc2sc(-c3ccccc3)cc12` (centres unmarked) [Compound 10, 2-((6-phenylthieno[2,3-d]pyrimidin-4-yl)amino)propan-1-ol], the IC50 at 72 h in data set [1] is 100000 nM. Further, the “fold greater potency than compound 1” value in data set [2] is reported as 20 fold. In addition, the values for the IC50 in data set [2] (setting [6]) and in data set [3] (setting [7]) were 79.4 nM and 39.8 nM, respectively. The “fold increase in potency over compound 1” value in data set [3] (ATCC43504) is listed as 37 fold.

For the compound `COc1ccc(CC(CO)Nc2ncnc3sc(-c4ccccc4)cc23)cc1` (centres unmarked) [Compound 24, 3-(4-methoxyphenyl)-2-((6-phenylthieno[2,3-d]pyrimidin-4-yl)amino)propan-1-ol], the IC50 at 72 h in data set [1] was 15800 nM. The values for the IC50 in data set [2] (setting [6]) and in data set [3] (setting [7]) were 251 nM and 126 nM, respectively.

Consider `Cc1ccc(CCNc2ncnc3sc(-c4ccccc4)cc23)cc1C` [Compound 20, N-(3,4-dimethylphenethyl)-6-phenylthieno[2,3-d]pyrimidin-4-amine], for which, in data set [1], the IC50 at 72 h is < 15800 nM. Moreover, the values for the IC50 in data set [2] (setting [6]) and in data set [3] (setting [7]) were 501 nM and 79.4 nM, respectively.

Take `Cc1sc2ncnc(N[C@@H](CO)c3ccccc3)c2c1C` [Compound 37, (R)-2-((5,6-dimethylthieno[2,3-d]pyrimidin-4-yl)amino)-2-phenylethan-1-ol]: the IC50 at 72 h in data set [1] is < 20000 nM. In addition, the figures for the IC50 in data set [2] (setting [6]) and in data set [3] (setting [7]) were 631 nM and 6310 nM, respectively.

`OC[C@H](Nc1ncnc2scc(-c3ccccc3)c12)c1ccccc1` [Compound 40, (R)-2-phenyl-2-((5-phenylthieno[2,3-d]pyrimidin-4-yl)amino)ethan-1-ol]: the IC50 at 72 h in data set [1] was 31600 nM. The IC50 is 501 nM in data set [2] (setting [6]) and 3980 nM in data set [3] (setting [7]).

`COc1ccc([C@@H](CO)Nc2ncnc3sc(-c4ccccc4)cc23)cc1` [Compound 27, (S)-2-(4-methoxyphenyl)-2-((6-phenylthieno[2,3-d]pyrimidin-4-yl)amino)ethan-1-ol] had an IC50 at 72 h in data set [1] of 50100 nM. Moreover, the IC50 in data set [2] (SS1) is 110 nM; in data set [2] (setting [6]) it was 100 nM; in data set [3] (ATCC43504), 53 nM; in data set [3] (setting [7]) it was 50.1 nM.

Regarding `CC(O)CNc1ncnc2sc(-c3ccccc3)cc12` (centres unmarked) [Compound 11, 1-((6-phenylthieno[2,3-d]pyrimidin-4-yl)amino)propan-2-ol], the IC50 at 72 h in data set [1] was 63100 nM. Further, the “fold greater potency than compound 1” value in data set [2] is on record as 4 fold. For the same compound, the results for the IC50 in data set [2] (setting [6]) and in data set [3] (setting [7]) were 398 nM and 1000 nM, respectively. Moreover, in data set [3] (ATCC43504), the “fold increase in potency over compound 1” value is “less than 2 fold”.

As to `Cc1c(-c2ccccc2)sc2ncnc(N[C@@H](CO)c3ccccc3)c12` [Compound 38, (R)-2-((5-methyl-6-phenylthieno[2,3-d]pyrimidin-4-yl)amino)-2-phenylethan-1-ol], in data set [1], the IC50 at 72 h was 20000 nM. In addition, the IC50 in data set [2] (setting [6]) was 50.1 nM; in data set [3] (setting [7]) it was 316 nM.

In data set [1], `COc1ccc([C@H](CN)Nc2ncnc3sc(-c4ccccc4)cc23)cc1F` [Compound 31, (R)-1-(3-fluoro-4-methoxyphenyl)-N^1-(6-phenylthieno[2,3-d]pyrimidin-4-yl)ethane-1,2-diamine] had an IC50 at 72 h of 50100 nM. Moreover, the IC50 in data set [2] (setting [6]) is 1000 nM; in data set [3] (setting [7]) it was 3160 nM. In addition, the “fold increase in H. pylori IC50 on substituting hydroxyl for primary amine” value in data set [2] (SS1, relative to 30) is listed as > 79 fold; in data set [3] (ATCC 43504, relative to 30), > 79 fold. In data set [4], the MIC is ≥ 16 µg/mL.

In turn, `c1ccc(-c2cc3c(NCCc4cccnc4)ncnc3s2)cc1` [Compound 22, 6-phenyl-N-(2-(pyridin-3-yl)ethyl)thieno[2,3-d]pyrimidin-4-amine] showed an IC50 at 72 h in data set [1] of 100000 nM. The IC50 is 3160 nM in data set [2] (setting [6]) and 6310 nM in data set [3] (setting [7]).

On to `CN(CCCO)c1ncnc2sc(-c3ccccc3)cc12` [Compound 8, 3-(methyl(6-phenylthieno[2,3-d]pyrimidin-4-yl)amino)propan-1-ol], for which, in data set [1], the IC50 at 72 h is 100000 nM. Also, the IC50 in data set [2] (setting [6]) is 6310 nM; in data set [3] (setting [7]), 15800 nM.

`CCC(CO)Nc1ncnc2sc(-c3ccccc3)cc12` (centres unmarked) [Compound 16, 2-((6-phenylthieno[2,3-d]pyrimidin-4-yl)amino)butan-1-ol]: the IC50 at 72 h in data set [1] was 39800 nM. The values for the IC50 in data set [2] (setting [6]) and in data set [3] (setting [7]) were 20 nM and 100 nM, respectively.

In data set [1], `COc1ccc([C@H](CO)Nc2ncnc3sc(-c4ccccc4)cc23)cc1F` [Compound 30, (R)-2-(3-fluoro-4-methoxyphenyl)-2-((6-phenylthieno[2,3-d]pyrimidin-4-yl)amino)ethan-1-ol] gave an IC50 at 72 h of 31600 nM. Moreover, the IC50 in data set [2] (setting [6]) is 12.6 nM; in data set [3] (setting [7]) it was 15.8 nM. Moreover, the MIC in data set [4] was ≥ 16 µg/mL.

Take `COc1cccc(CNc2ncnc3sc(-c4ccccc4)cc23)c1OC` [Compound 23, N-(2,3-dimethoxybenzyl)-6-phenylthieno[2,3-d]pyrimidin-4-amine]: the IC50 at 72 h in data set [1] is 25100 nM. Besides, the IC50 in data set [2] (setting [6]) was 501 nM; in data set [3] (setting [7]), 1580 nM.

`c1ccc(-c2cc3c(NCCc4ccncc4)ncnc3s2)cc1` [Compound 21, 6-phenyl-N-(2-(pyridin-4-yl)ethyl)thieno[2,3-d]pyrimidin-4-amine] had an IC50 at 72 h in data set [1] of 126000 nM. The IC50 in data set [2] (setting [6]) was 1260 nM; in data set [3] (setting [7]), 2510 nM.

The compound `OCCNc1ncnc2sc(-c3ccccc3)cc12` [Compound 9, 2-((6-phenylthieno[2,3-d]pyrimidin-4-yl)amino)ethan-1-ol] gave an IC50 at 72 h in data set [1] of 100000 nM. Further, the IC50 was 2000 nM in data set [2] (setting [6]) and 5010 nM in data set [3] (setting [7]).

In the case of `COCC(C)Nc1ncnc2sc(-c3ccccc3)cc12` (centres unmarked) [Compound 14, N-(1-methoxypropan-2-yl)-6-phenylthieno[2,3-d]pyrimidin-4-amine], in data set [1], the IC50 at 72 h is 31600 nM. The figures for the IC50 in data set [2] (setting [6]) and in data set [3] (setting [7]) were 398 nM and 1260 nM, respectively. The “fold less potent than compound 10” value in data set [3] (ATCC43504) is on record as 29 fold.

Turning to `CC(C)C(CO)Nc1ncnc2sc(-c3ccccc3)cc12` (centres unmarked) [Compound 18, 3-methyl-2-((6-phenylthieno[2,3-d]pyrimidin-4-yl)amino)butan-1-ol], the IC50 at 72 h in data set [1] is 50100 nM. Besides, the IC50 is 794 nM in data set [2] (setting [6]) and 3160 nM in data set [3] (setting [7]).

As for `C[C@@H](CO)Nc1ncnc2sc(-c3ccccc3)cc12` [Compound 12, (S)-2-((6-phenylthieno[2,3-d]pyrimidin-4-yl)amino)propan-1-ol], the IC50 at 72 h in data set [1] was 251000 nM. The IC50 in data set [2] (setting [6]) is 2510 nM; in data set [3] (setting [7]) it was 5010 nM.

As to `COc1ccc([C@H](CO)Nc2ncnc3sc(-c4ccccc4)cc23)cc1` [Compound 26, (R)-2-(4-methoxyphenyl)-2-((6-phenylthieno[2,3-d]pyrimidin-4-yl)amino)ethan-1-ol], the IC50 at 72 h in data set [1] was 15800 nM. Moreover, the IC50 in data set [2] (SS1) was 6.8 nM; in data set [2] (setting [6]), 6.31 nM; in data set [3] (ATCC43504), 10 nM; in data set [3] (setting [7]), 10 nM. Further, the “fold increase in potency” value is > 69 fold in data set [2] (SS1 (stated for both strains), lead compounds relative to hits) and > 69 fold in data set [3] (ATCC 43504 (stated for both strains), lead compounds relative to hits). Further, the minimal inhibitory concentration (MIC) in data set [4] is ≥ 16 µg/mL.

`Cc1sc2ncnc(N[C@@H](CO)c3ccccc3)c2c1-c1ccccc1` [Compound 39, (R)-2-((6-methyl-5-phenylthieno[2,3-d]pyrimidin-4-yl)amino)-2-phenylethan-1-ol] showed an IC50 at 72 h in data set [1] of 126000 nM. Besides, the IC50 in data set [2] (setting [6]) is 7940 nM; in data set [3] (setting [7]), 15800 nM.

Consider `CCC(O)CNc1ncnc2sc(-c3ccccc3)cc12` (centres unmarked) [Compound 17, 1-((6-phenylthieno[2,3-d]pyrimidin-4-yl)amino)butan-2-ol], for which the IC50 at 72 h in data set [1] was 39800 nM. Besides, the results for the IC50 in data set [2] (setting [6]) and in data set [3] (setting [7]) were 251 nM and 794 nM, respectively.

`OC[C@H](Nc1ncnc2sc(-c3ccccc3)cc12)c1ccccc1` [Compound 28, (R)-2-phenyl-2-((6-phenylthieno[2,3-d]pyrimidin-4-yl)amino)ethan-1-ol]: the “MIC of resistant isolates relative to wildtype” value in data set [5] turned out to be 8 fold. Moreover, in data set [1], the IC50 at 72 h is < 20000 nM. Besides, the IC50 in data set [2] (setting [6]) is 10 nM; in data set [3] (ATCC43504), 23 nM; in data set [3] (setting [7]), 25.1 nM. Besides, in data set [4], the MIC was ≥ 16 µg/mL.

Compound `C[C@H](CO)Nc1ncnc2sc(-c3ccccc3)cc12` [Compound 13, (R)-2-((6-phenylthieno[2,3-d]pyrimidin-4-yl)amino)propan-1-ol] gave an IC50 at 72 h in data set [1] of 31600 nM. Moreover, the “fold greater potency than compound 1” value in data set [2] came out at 56 fold. In addition, the IC50 in data set [2] (setting [6]) is 31.6 nM; in data set [3] (setting [7]) it was 158 nM.

In data set [1], `COc1ccc(CCNc2ncnc3sc(-c4ccccc4)cc23)cc1OC` [Compound 19, N-(3,4-dimethoxyphenethyl)-6-phenylthieno[2,3-d]pyrimidin-4-amine] gave an IC50 at 72 h of 126000 nM. Further, the IC50 in data set [2] (setting [6]) was 39.8 nM; in data set [3] (ATCC43504) it was 160 nM; in data set [3] (setting [7]), 158 nM. Also, in data set [3] (ATCC43504), the “fold improved potency over compound 2” value is reported as 11 fold.

In the case of `OCCCCNc1ncnc2sc(-c3ccccc3)cc12` [Compound 15, 4-((6-phenylthieno[2,3-d]pyrimidin-4-yl)amino)butan-1-ol], the IC50 at 72 h in data set [1] is 126000 nM. For the same compound, the IC50 in data set [2] (setting [6]) is 316 nM; in data set [3] (setting [7]) it was 1580 nM.
